Experimental data collected from several papers.
Each line is one published result; the experiments were not run side by side.
Target: Serine/threonine-protein kinase MARK1 (MARK1, Homo sapiens, UniProt Q9P0L2)

COc1cc2ncnc(Nc3ccc(Oc4ccccc4)cc3C)c2cc1OC — inhibition (enzyme activity, inhibitor; 1 µM): 8%
O=C(NCCCNc1nc(Nc2cccc(NC(=O)N3CCCC3)c2)ncc1C1CC1)C1CCC1 — remaining activity (enzyme activity, inhibitor, radiometric; 1 µM): -4%
Cc1cc(NC(=O)c2cccc3cc(-c4cccc5[nH]nc(N)c45)ccc23)ccc1F — activity vs control (enzyme activity, inhibitor; 0.1 µM): 133%
C[C@@]1(Cc2ccc(C#N)cc2)C(=O)N(c2cc(Cl)cc(Cl)c2)c2ncc(C(=O)NC3(c4nc(C5CCC5)no4)CC3)n21 — remaining binding (cell-free assay, competition with immobilised ligand; 1 µM): 100%
CNC(=O)c1cc(Oc2ccc(NC(=O)Nc3ccc(Cl)c(C(F)(F)F)c3)cc2)ccn1 — inhibition (enzyme activity, inhibitor; 0.3 µM): 9%
O=S(=O)(NC1CCC(c2cc(F)ccc2F)(S(=O)(=O)c2ccc(Cl)cc2)CC1)C(F)(F)F (centres unmarked) — remaining binding (cell-free assay, competition with immobilised ligand; 1 µM): 100%
FC(F)(F)Oc1cccc(-c2cnc3ccc(-c4ccncc4)nn23)c1 — activity vs control (enzyme activity, inhibitor, radiometric; 5 µM): 95%
O=C(Nc1cccc(Nc2ncc(Br)c(NCCc3cnc[nH]3)n2)c1)N1CCCC1 — remaining activity (enzyme activity, inhibitor, radiometric; 1 µM): -4%
CCCS(=O)(=O)Nc1ccc(F)c(C(=O)c2c[nH]c3ncc(-c4ccc(Cl)cc4)cc23)c1F — inhibition (enzyme activity, inhibitor; 1 µM): < 10%
CS(=O)(=O)CCNCc1ccc(-c2ccc3ncnc(Nc4ccc(OCc5cccc(F)c5)c(Cl)c4)c3c2)o1 — remaining signal (cell-free assay; 0.5 µM): 149%
Cc1sc(C(=O)NC2COC2)cc1-n1cc(NC(=O)Nc2c(F)cccc2Cl)cn1 — remaining activity (enzyme activity, inhibitor; 10 µM): 95.3%
c1cc(CN2CCOCC2)cc(Nc2nccc(NCCc3cnc[nH]3)n2)c1 — remaining activity (enzyme activity, inhibitor, radiometric; 1 µM): 75%
Cc1ccc(NC(=O)c2ccc(C)c(C(F)(F)F)c2)cc1C#Cc1nn(C2CCC(O)CC2)c2ncnc(N)c12 (centres unmarked) — remaining signal (cell-free assay; 10 µM): 94%
COc1cc(-c2cn(C3CCc4ccccc4N(CC(F)(F)F)C3=O)nn2)ccc1-n1ccc(C)n1 (centres unmarked) — remaining binding (cell-free assay, competition with immobilised ligand; 1 µM): 99%
C#Cc1cccc(Nc2ncnc3cc(OCCOC)c(OCCOC)cc23)c1 — remaining signal (cell-free assay; 0.5 µM): 130%
C[C@@H](c1cccc(C#N)c1)n1cc(Cl)cc(C(N)=O)c1=N — remaining binding (cell-free assay, competition with immobilised ligand; 1 µM): 100%
Cc1nn(CC(F)(F)F)cc1Nc1ncc(C2CC2)c(NCc2ccc(S(N)(=O)=O)cc2)n1 — remaining activity (enzyme activity, inhibitor, radiometric; 1 µM): 108%
CC1=C(C#N)C(c2ccc3c(c2)c(NC(=O)c2ccccc2C)nn3C)C(C#N)=C(C)N1 — remaining binding (cell-free assay, competition with immobilised ligand; 1 µM): 100%
O=C(NCCCNc1nc(Nc2cccc(CN3CCOCC3)c2)ncc1C1CC1)C1CCC1 — remaining activity (enzyme activity, inhibitor, radiometric; 1 µM): -5%
Nc1ncnc2occ(-c3ccc(NC(=O)Nc4cc(C(F)(F)F)ccc4F)cc3)c12 — remaining signal (cell-free assay, inhibitor; 20 µM): 34%
Cc1nn(CC(F)(F)F)cc1Nc1ncc(C2CC2)c(NCCc2c[nH]cn2)n1 — remaining activity (enzyme activity, inhibitor, radiometric; 1 µM): 71%
Cc1ccc(Nc2nccc(N(C)c3ccc4c(C)n(C)nc4c3)n2)cc1S(N)(=O)=O — inhibition (enzyme activity, inhibitor; 10 µM): 26%
CCCCN(CCCC)C(=O)CN1C[C@@H](c2cc(OC)c3c(c2)OCO3)[C@H](C(=O)O)[C@H]1CC(C)(C)CCC — remaining binding (cell-free assay, competition with immobilised ligand; 1 µM): 88.7%
COc1cc2c(N3CCN(C(=O)Nc4ccc(OC(C)C)cc4)CC3)ncnc2cc1OCCCN1CCCCC1 — remaining signal (cell-free assay; 0.5 µM): 89.9%
CCN(CC)CCNC(=O)c1c(C)[nH]c(/C=C2\C(=O)Nc3ccc(F)cc32)c1C — inhibition (enzyme activity, inhibitor; 0.3 µM): 50%
COc1cc(/C=C/C(=O)CC(=O)/C=C/c2ccc(O)c(OC)c2)ccc1O — activity vs control (enzyme activity, inhibitor; 1 µM): 79%
CS(=O)(=O)N1CCCC(NC(=O)[C@H](CCC2CCCCC2)NC(=O)c2ccc(CNc3ncnc4c3nnn4-c3ccccc3)cc2)C1 (some centres unmarked) — remaining binding (cell-free assay, competition with immobilised ligand; 0.1 µM): 74%
CN(C)c1nccc(-c2cnn3ncccc23)n1 — remaining binding (binding; 1 µM): 96%
Cc1nn(CC(F)(F)F)cc1Nc1ncc(Br)c(NCCc2cnc[nH]2)n1 — remaining activity (enzyme activity, inhibitor, radiometric; 1 µM): 49%
CC(=O)C1=C(C)N(c2cccc(C(F)(F)F)c2)C(=O)N[C@@H]1c1ccc(C#N)nc1 — remaining binding (cell-free assay, competition with immobilised ligand; 1 µM): 100%
Cc1nn(CC(F)(F)F)cc1Nc1nccc(NCc2ccc(S(N)(=O)=O)cc2)n1 — remaining activity (enzyme activity, inhibitor, radiometric; 1 µM): 107%
COc1cc2ncnc(Nc3ccc(F)c(Cl)c3)c2cc1OCCCN1CCOCC1 — remaining signal (cell-free assay; 0.5 µM): 116%
